Most compounds without a hit are left out; they make up all but 2.7% or so of the library.
Wee1 degr inh: Wee1 degradation inhibitors, primary screen, cell-based, HeLa, Wee1K328M-luciferase, luminescence; Wee1-like protein kinase (Homo sapiens), P30291; HeLa Luc-Wee1K328M stability; 100% = proteasome inhibitor MG132 effect; reporter increase, % at 5 µM; actives 1.2% (n = 220,000); AID 1321, 2008;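 active means activation above the mean of all tested compounds plus 3 SD, set per screening run, cut at about 8.8% in these data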;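 further: cells exposed to compound for 20 h before luminescence read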
zVAD death inh: inhibitors of zVAD-triggered necroptosis, primary screen, L929 cells. L929 zVAD necroptosis rescue, ATP luminescence, 24 h; with zVAD 60 µM. viability rescue, % at 10 µM. actives 0.38% (n = 220,000);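 active means activation, scaled between plate controls, above about 75%, limit read from the data; inactive means activation under that limit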
RBBP9 inh: human RBBP9 inhibitors, primary screen, biochemical, fluorescence polarization, FP-Rh probe, HTS; Serine hydrolase RBBP9 (Homo sapiens), O75884; recombinant RBBP9; inhibition, % at 7.94 µM; actives 0.2% (n = 220,000); AID 1515, 2009;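 active means inhibition above the campaign mean of all tested compounds plus 3 SD, cut at about 14% in these data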
Target sequence (O75884 whole entry, looked up): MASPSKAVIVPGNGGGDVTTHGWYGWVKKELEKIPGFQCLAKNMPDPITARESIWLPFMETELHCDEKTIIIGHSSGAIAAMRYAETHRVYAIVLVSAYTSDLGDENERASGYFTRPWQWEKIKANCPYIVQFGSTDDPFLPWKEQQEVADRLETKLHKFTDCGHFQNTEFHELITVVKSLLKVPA
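Test system – recombinant human RBBP9 · Input – RBBP9 2.5 µM in dispensing solution, pre-mixing · Medium – Tris buffer pH 8.0, NaCl, Pluronic · Schedule – preincubation 30 min plus labeling 45 min at 25 °C · Measured by – fluorescence polarization · Measure – % inhibition · Controls – DMSO and no-protein wells · Replicates – one well per compound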
p97 ATPase inh: inhibitors of human p97 ATPase, primary screen, biochemical; inhibition, % at 8 µM; actives 0.42% (n = 220,000); Transitional endoplasmic reticulum ATPase (Homo sapiens), P55072; recombinant p97 ATPase, Kinase-Glo ATP luminescence, 3 h; in the data active means inhibition above about 15%
TNF death inh: inhibitors of TNF-alpha triggered necroptosis, primary screen, cell-based, Jurkat FADD-/-, single concentration; AID 463075, 2010; actives 0.068% (n = 220,000); Jurkat FADD-/- TNF necroptosis rescue, ATP luminescence, 24 h; 0 = TNF only, 100 = no-TNF cells; activation (protection from cell death), % at 10 µM;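 active means activation, meaning protection from cell death, of at least 50% relative to plate controls; inactive means activation below 50%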;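 further: necroptosis triggered by 40 ng/mL TNF-alpha added together with compound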
M18AAP inhibitor: PfM18AAP inhibitors, malaria aminopeptidase, primary screen, biochemical, QFRET, recombinant enzyme; M18 aspartyl aminopeptidase (Plasmodium falciparum 3D7); H-Glu-NHMec fluorogenic cleavage; inhibition, % at 7.35 µM; actives 1.2% (n = 290,000);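 active means inhibition above the campaign mean inhibition over all tested compounds plus 3 SD, cut at about 28% in these data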
Hits are given with their value; n = inactive; x = no result shown.

SMILES	Wee1 degr inh	zVAD death inh	RBBP9 inh	p97 ATPase inh	TNF death inh	M18AAP inhibitor
Cc1cc(C)c(C(=O)CSc2nnc(C)c(=O)[nH]2)cc1C	n	n	n	n	n	n
Cc1ccc(C2=NN=C(NC(=O)CSc3nncn3C)SC2)cc1	n	n	n	n	n	54
O=C(CSc1nc2scc(-c3ccccc3)c2c(=O)[nH]1)Nc1ccccc1	x	x	x	x	x	n
Cc1[nH]c(C)c(S(=O)(=O)N2CCN(c3ccccc3F)CC2)c1C(=O)N1CCCC1	x	x	x	x	x	n
COCCNC(=O)c1ccc2snnc2c1	n	n	n	n	n	n
Cc1ccc(NC(=O)CNCCCN2CCOCC2)cc1S(=O)(=O)N1CCCCC1	n	n	n	n	n	n
CCN(CC)C1CC(=O)N(c2cccc(C)c2)C1=O (centres undefined)	10.0	n	n	n	n	n
COc1ccc(-c2nc(C#N)c(N3CCCCC3)o2)cc1	x	x	x	x	x	n
O=C(COC(=O)Cc1n[nH]c(=O)c2ccccc12)Nc1ccc(Cl)cc1F	8.9	n	n	n	n	n
CNC(=S)Nc1cc(OC)c(NC(=O)c2ccco2)cc1OC	9.9	n	n	n	n	n
CCOC(=O)c1ccccc1NC(=S)N1CCC(C)CC1	n	n	n	n	n	n
COCCOc1cc(NC(=O)c2ccccc2)c(Cl)cc1Cl	n	n	n	n	n	n
COc1ccc(N2CSC3=C(C#N)C(c4cccc(OC)c4OC)CC(=O)N3C2)cc1 (centres undefined)	n	n	n	n	n	28.4
Cn1c(=O)c2[nH]c(-c3ccccc3Cl)c(O)c2n(C)c1=O	n	n	n	n	n	44
N#CCc1cc2ccc3cccc4ccc(c1)c2c34	22	n	n	n	n	n
Cc1ccc(NS(=O)(=O)c2cc(C(=O)N3CCN(C)CC3)ccc2C)cc1C	8.9	n	n	n	n	n
O=C1NC(c2cccs2)Nc2sc3c(c21)CCCC3 (centres undefined)	8.9	n	n	n	n	n
CN1CCc2cccc3c2[C@H]1Cc1ccc(O)c(O)c1-3	n	n	28	n	n	35
CCOC(=O)c1c(C)[nH]c(C)c1C(=O)COC(=O)c1cc2ccccc2cc1OC	n	n	n	n	n	n
Cc1ccc(N2CC(C(=O)Nc3c(C)n(C)n(-c4ccccc4)c3=O)CC2=O)cc1 (centres undefined)	n	n	n	n	n	n
Oc1ccc(/C=N/N2CCN(C3c4ccccc4-c4ccccc43)CC2)cc1	n	n	n	n	n	n
CC(CCCC(C)(C)O)NC(=O)c1ccc(OC2CCN(C(=O)C3CC3)CC2)cc1 (centres undefined)	8.9	n	n	n	n	n
Clc1ccccc1-c1nnc(-c2cccs2)o1	10	n	n	n	n	n
COc1cc2c(cc1OC)CN(C(=O)c1cccc([N+](=O)[O-])c1)CC2	10	n	n	n	n	n
COc1cccc(/C=N/NC(=O)C(=O)N/N=C/c2cccc(OC)c2O)c1O	n	n	n	n	n	n
SMILES	Wee1 degr inh	zVAD death inh	RBBP9 inh	p97 ATPase inh	TNF death inh	M18AAP inhibitor
C[C@]12CC[C@@H]3c4ccc(O)cc4CC[C@H]3[C@@H]1CC[C@@H]2O	n	n	n	n	n	n
COc1ccc2cc(C(=O)/C=C/c3cc(OC)c(O)c(OC)c3)ccc2c1	x	x	x	x	x	29
Cc1ccc(-c2nc(C#N)c(N3CCCCC3)o2)cc1	9.7	n	n	n	n	n
CC(=O)OCCCN1c2ccccc2Nc2nnc(-c3ccccc3)cc21	9.1	n	n	n	n	n
Cc1cc(C(=O)Nc2ncn(Cc3ccc(F)cc3)n2)ccc1[N+](=O)[O-]	n	n	n	n	n	31
CCOC(=O)c1c(C)[nH]c(C)c1C(=O)COC(=O)c1cc2ccccc2cc1O	n	n	n	n	n	53
CS(=O)(=O)c1ccc(Sc2nc3ccccc3[nH]2)c([N+](=O)[O-])c1	n	n	n	n	n	n
N#Cc1ccc(CN2C(=O)NC3(CCCCCC3)C2=O)cc1	x	x	x	x	x	n
O=C(c1ccc(F)cc1Cl)N1CCN(S(=O)(=O)c2cccs2)CC1	x	x	x	x	x	n
COC(=O)CN(c1cc(C(F)(F)F)ccc1Cl)S(C)(=O)=O	n	n	n	n	n	n

Bioassay records deposited in PubChem BioAssay by several laboratories.
